Here are results for 2 molecules from ChEMBL document CHEMBL5149984, “Discovery of HN37 as a Potent and Chemically Stable Antiepileptic Drug Candidate” (J Med Chem, 2021).

For data set [1], the target named is Potassium voltage-gated channel subfamily KQT member 2 (Rattus norvegicus) (UniProt O88943). Description: Agonist activity at rat Kv7.2 channel expressed in CHO cells assessed as shift of half voltage of maximal activation at 10 uM by whole cell patch clamp based electrophysiological method. Particulars: filed as agonist. In a few lines: (§1)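 Rat KCNQ2 cotransfected with EGFP plasmid by Lipofectamine 3000 into CHO cells (DMEM/F12, 10% FBS; split 24 h before transfection). Whole-cell recording at room temperature. Pipette: 145 mM KCl, 1 mM MgCl2, 5 mM EGTA, 10 mM HEPES, 5 mM MgATP, pH 7.3. Bath, constantly perfused: 140 mM NaCl, 5 mM KCl, 2 mM CaCl2, 1.5 mM MgCl2, 10 mM glucose, 10 mM HEPES, pH 7.4. Signals filtered at 1 kHz. Compound at 10 μM. I/I0 is outward current amplitude with over without compound. ΔV1/2 is the shift in V1/2 from Boltzmann fits of activation curves. Mean ± SEM.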

For data set [2] the target is unchanged. The experiment in a line: Agonist activity at rat Kv7.2 channel expressed in CHO cells assessed as amplitude change of outward current at 10 uM by whole cell patch clamp based electrophysiological method. Particulars: filed as agonist. The gist of the method: as §1
A short description of data set [3]: AUC(0 to t) in Kunming mouse plasma at 5 mg/kg, po measured upto 24 hrs by LC-MS/MS method. Type of data set: ADME, organism-based. More on the design: dose 5 mg/kg, time < 24 hrs, route po. In a few lines: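 KM male mice (18−24 g), fasted 12 h before and 2 h after dosing. HN37 given orally at 5 mg/kg in 5% DMSO/5% Tween 80/90% saline, or iv at 2 mg/kg after dilution in saline with 1% Tween 80; n = 3 per time point. Blood sampled 0.25–24 h (from 0.083 h after iv); whole brain taken after oral dosing. Plasma and brain extracted with acetonitrile, quantified by LC−MS/MS; AUC0−t by trapezoidal method.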

Another data set concerns the target CYP2D6 (Homo sapiens, UniProt P10635). Description: Ratio of IC50 for human liver microsome CYP2D6 in absence of NADPH to IC50 for human liver microsome CYP2D6 in presence of NADPH. Particulars: liver microsomes, read-out: Ratio IC50.
In data set [4] the target is Potassium voltage-gated channel subfamily KQT member 2 (Rattus norvegicus, UniProt O88943). Description: Agonist activity at rat KCNQ2 channel expressed in CHO cells by patch clamp method. Type of data set: cell-based. The gist of the method: (§2)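 Whole-cell patch clamp at room temperature on CHO cells (DMEM/F12, 10% FBS) transiently co-transfected with EGFP and hKCNQ1, rKCNQ2, rKCNQ3 A278T, hKCNQ4 or hKCNQ5; KCNQ2/3 at 1:1 cDNA ratio. Pipette solution 145 mM KCl, 5 mM MgATP, pH 7.3; bath 140 mM NaCl, 5 mM KCl, pH 7.4, under perfusion. V1/2 from Boltzmann fits; I/I0 is current amplitude with versus without compound; n = 4−6.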
A general note: The patch-clamp technique gives a direct electrical read-out from membranes.

Data set [5] concerns the target Potassium voltage-gated channel subfamily KQT member 2/member 3 (Rattus norvegicus, UniProt O88943+O88944). The experiment in a line: Agonist activity at rat KCNQ2/3 channel expressed in CHO cells by patch clamp method. Type of data set: cell-based. In a few lines:
as §2

The subject of data set [6] is Mus musculus. Description: Anticonvulsant activity in po dosed MES induced Kunming mouse model of seizure. Type of data set: functional. In a few lines: (§3)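 MES test in male KM mice. Compounds freshly suspended in 0.5% CMC-Na and given by gavage at 20 mL/kg; 160 V stimulus through ear clips. Protection scored as absence of hindlimb tonic extension; time course at 0.25, 0.5, 1 and 2 h, otherwise tested at 1 h. ED50 from dose−response by nonlinear regression; Fisher's exact test versus vehicle.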

For data set [7], the species on record is Mus musculus. Description: Anticonvulsant activity in MES induced Kunming mouse model of seizure assessed as EC50 in plasma. It counts as functional, organism-based. The gist of the method:
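After the MES test in KM mice (oral dosing in 0.5% CMC-Na, 1 h), animals were killed immediately and plasma and brain concentrations were measured by LC−MS/MS. EC50 from concentration−response curves of protection against plasma concentration, by nonlinear regression.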

Data set [8] in a line: Neurotoxicity in Kunming mouse assessed as motor impairment rate at 60 mg/kg, po after 1 hr by rotarod test. Type of data set: toxicity, organism-based. The note with it: in vivo. The gist of the method:
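Male KM mice dosed intragastrically with compound freshly suspended in 0.5% CMC-Na. Rotarod performance scored 1 h after dosing as the fraction of animals showing motor impairment. Fisher's exact test versus vehicle; TD50 from nonlinear dose−response fit.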

Data set [9] is filed under the species Mus musculus. The experiment in a line: Anticonvulsant activity in Kunming mouse assessed as reduction in MES-induced seizure after 1 hr. Type of data set: functional. In a few lines:
as §3

The species named for data set [10] is Mus musculus. Description: Anticonvulsant activity in Kunming mouse assessed as reduction in Sc-PTZ induced seizure after 1 hr. It counts as functional. In a few lines: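 sc-PTZ test in male KM mice. Compound suspended in 0.5% CMC-Na and given orally 1 h before PTZ (freshly dissolved in normal saline, 100 mg/kg). Protection against clonic seizures scored; ED50 by nonlinear regression.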

Data set [11] is filed under the species Mus musculus. The experiment in a line: Anticonvulsant activity in C57BL/6 mouse 6 Hz seizure model at 32 mA measured after 1 hr. Type of data set: functional.
The species named for data set [12] is Mus musculus. Description: Anticonvulsant activity in C57BL/6 mouse 6 Hz seizure model at 44 mA measured after 1 hr. Type of data set: functional.
The target of data set [13] is T1, Potassium voltage-gated channel subfamily KQT member 4 (Homo sapiens) (UniProt P56696).
T1 sequence (whole entry): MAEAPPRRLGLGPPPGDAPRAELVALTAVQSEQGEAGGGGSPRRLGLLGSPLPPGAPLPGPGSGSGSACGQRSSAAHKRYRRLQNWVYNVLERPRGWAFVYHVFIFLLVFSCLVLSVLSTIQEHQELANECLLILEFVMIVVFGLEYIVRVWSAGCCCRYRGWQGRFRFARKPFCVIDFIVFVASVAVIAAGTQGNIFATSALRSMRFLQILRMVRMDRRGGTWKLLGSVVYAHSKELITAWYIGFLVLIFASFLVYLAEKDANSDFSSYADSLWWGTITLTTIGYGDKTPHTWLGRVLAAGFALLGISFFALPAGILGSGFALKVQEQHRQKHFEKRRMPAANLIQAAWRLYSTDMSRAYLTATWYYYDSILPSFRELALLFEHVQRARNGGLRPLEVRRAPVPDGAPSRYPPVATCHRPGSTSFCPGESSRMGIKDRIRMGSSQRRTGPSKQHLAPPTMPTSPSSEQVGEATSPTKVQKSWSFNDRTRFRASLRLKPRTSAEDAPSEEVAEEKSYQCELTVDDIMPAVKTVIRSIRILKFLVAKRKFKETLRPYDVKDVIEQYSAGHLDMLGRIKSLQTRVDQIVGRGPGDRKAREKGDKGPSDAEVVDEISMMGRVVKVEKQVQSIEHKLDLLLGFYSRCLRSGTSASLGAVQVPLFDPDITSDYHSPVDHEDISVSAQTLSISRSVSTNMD
The experiment in a line: Agonist activity at human KCNQ4 channel expressed in CHO cells assessed as amplitude change of outward current at 10 uM by patch clamp method. Type of data set: cell-based. The note with it: filed as agonist. The gist of the method: as §2

Potassium voltage-gated channel subfamily KQT member 2 (Rattus norvegicus), sequence (O88943 whole entry, the tested form may be a part): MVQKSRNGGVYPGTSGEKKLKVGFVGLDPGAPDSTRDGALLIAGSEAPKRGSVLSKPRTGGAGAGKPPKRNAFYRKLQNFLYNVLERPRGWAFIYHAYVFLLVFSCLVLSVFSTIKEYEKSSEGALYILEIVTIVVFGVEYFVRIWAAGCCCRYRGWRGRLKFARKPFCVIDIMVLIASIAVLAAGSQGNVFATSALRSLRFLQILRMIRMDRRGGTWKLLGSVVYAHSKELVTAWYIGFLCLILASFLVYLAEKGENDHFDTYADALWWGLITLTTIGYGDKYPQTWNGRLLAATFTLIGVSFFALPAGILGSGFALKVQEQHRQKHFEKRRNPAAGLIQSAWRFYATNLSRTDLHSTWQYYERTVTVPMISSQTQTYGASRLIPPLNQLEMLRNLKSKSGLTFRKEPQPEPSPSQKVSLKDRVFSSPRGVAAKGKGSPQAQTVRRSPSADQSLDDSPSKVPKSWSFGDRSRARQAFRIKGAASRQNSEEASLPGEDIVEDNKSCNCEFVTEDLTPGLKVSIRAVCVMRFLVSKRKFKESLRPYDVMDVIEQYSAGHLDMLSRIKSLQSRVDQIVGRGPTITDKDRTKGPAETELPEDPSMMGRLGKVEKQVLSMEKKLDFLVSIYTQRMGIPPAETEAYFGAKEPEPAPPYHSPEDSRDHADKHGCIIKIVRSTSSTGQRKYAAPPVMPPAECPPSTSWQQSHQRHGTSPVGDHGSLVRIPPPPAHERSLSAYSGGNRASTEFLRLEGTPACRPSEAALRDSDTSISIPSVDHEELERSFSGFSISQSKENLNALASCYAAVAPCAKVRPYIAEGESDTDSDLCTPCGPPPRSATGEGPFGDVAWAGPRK
Potassium voltage-gated channel subfamily KQT member 2/member 3, sequence (O88943 whole entry): as the sequence (O88943 whole entry, the tested form may be a part) above
Potassium voltage-gated channel subfamily KQT member 2/member 3, sequence (O88944 whole entry): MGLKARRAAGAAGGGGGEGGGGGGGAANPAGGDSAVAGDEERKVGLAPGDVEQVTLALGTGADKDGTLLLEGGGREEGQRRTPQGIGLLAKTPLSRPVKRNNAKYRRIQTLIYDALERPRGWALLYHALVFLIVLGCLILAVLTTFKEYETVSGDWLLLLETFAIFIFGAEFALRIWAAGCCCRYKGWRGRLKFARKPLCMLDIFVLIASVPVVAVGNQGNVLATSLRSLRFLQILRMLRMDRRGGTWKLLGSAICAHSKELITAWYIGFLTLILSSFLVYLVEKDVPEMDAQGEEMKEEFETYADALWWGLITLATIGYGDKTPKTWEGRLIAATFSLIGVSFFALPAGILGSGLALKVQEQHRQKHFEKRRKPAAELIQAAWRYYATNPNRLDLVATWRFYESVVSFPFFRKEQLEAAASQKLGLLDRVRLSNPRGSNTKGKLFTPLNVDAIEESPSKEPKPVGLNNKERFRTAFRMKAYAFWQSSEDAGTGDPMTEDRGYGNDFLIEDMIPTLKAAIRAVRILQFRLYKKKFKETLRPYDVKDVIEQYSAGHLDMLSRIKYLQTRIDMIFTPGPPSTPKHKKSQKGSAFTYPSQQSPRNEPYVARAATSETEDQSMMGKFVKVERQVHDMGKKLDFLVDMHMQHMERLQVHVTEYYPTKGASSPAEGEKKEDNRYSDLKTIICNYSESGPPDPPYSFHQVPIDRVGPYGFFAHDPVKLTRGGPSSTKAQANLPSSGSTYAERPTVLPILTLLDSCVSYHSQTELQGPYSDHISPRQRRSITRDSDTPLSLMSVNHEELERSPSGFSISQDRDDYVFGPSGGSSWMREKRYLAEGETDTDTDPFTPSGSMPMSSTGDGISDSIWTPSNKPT
Potassium voltage-gated channel subfamily KQT member 2, sequence (O88943 whole entry, the tested form may be a part): as the sequence (O88943 whole entry, the tested form may be a part) above
CYP2D6, sequence (P10635 whole entry, the tested form may be a part): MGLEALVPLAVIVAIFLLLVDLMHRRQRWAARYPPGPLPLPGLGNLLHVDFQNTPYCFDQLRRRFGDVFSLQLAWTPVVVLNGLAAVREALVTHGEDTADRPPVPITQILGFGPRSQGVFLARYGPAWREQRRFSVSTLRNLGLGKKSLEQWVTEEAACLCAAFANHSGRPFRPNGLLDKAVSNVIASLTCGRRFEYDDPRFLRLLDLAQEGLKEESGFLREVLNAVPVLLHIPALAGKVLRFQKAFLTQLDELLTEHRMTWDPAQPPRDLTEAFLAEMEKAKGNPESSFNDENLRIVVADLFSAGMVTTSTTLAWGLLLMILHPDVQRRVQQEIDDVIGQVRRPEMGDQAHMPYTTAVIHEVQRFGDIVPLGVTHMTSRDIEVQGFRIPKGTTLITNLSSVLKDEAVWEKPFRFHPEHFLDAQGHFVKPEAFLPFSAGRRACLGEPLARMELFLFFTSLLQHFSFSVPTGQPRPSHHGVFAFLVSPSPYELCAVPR

For the molecule `C#CCN(Cc1ccc(F)cc1)c1cc(C)c(NC(=O)OC)c(C)c1`, the figures for the Activity in data set [1], in data set [2] and in data set [8] were -38.5 mV, 4.75 and “Non-Toxic”, respectively. Besides, in data set [3], the AUC(0-t) at 24 h is 321 ng·h/mL. Further, the IC50 shift on CYP2D6 was less than 1.5. For the same molecule, the EC50 in [4] is 37 nM; in data set [5] it was 33.1 nM; in the data set listed under Mus musculus [7], 50 nM. Besides, the ED50 in the data set with Mus musculus [6] came to 1.9 mg/kg; in the data set filed under Mus musculus [9], 1.9 mg/kg; in the data set filed under Mus musculus [10], 9.8 mg/kg; in the data set filed under Mus musculus [11] it was 16.8 mg/kg; in the data set listed under Mus musculus [12], 29.9 mg/kg.
For the molecule `CCOC(=O)Nc1ccc(NCc2ccc(F)cc2)cc1N` [EZOGABINE], the Activity is -33.2 mV in data set [1], 1.79 in data set [2], 2.85 in [13] and “Non-Toxic” in data set [8]. For the same molecule, the EC50 stood at 2040 nM in data set [4], 4150 nM in data set [5] and 20000 nM in the data set listed under Mus musculus [7]. For the same molecule, the ED50 is 38.6 mg/kg in the data set on Mus musculus [6]; 38.6 mg/kg in the data set filed under Mus musculus [9]; greater than 56 mg/kg in the data set listed under Mus musculus [10]; 65.9 mg/kg in the data set filed under Mus musculus [11]; 102 mg/kg in the data set listed under Mus musculus [12].

What is called AUC(0-t) is the area under the concentration-time curve up to a stated or last time point. A lower AUC(0-t) goes with low exposure. Usually EC50 stands for the concentration needed to bring the measured effect to its halfway point. Usually ED50 stands for the dose that gives a 50% effect, or the effect in half of the subjects.
